Hits are enriched below; roughly 4.5% of the tested compounds scored in any of these assays.
CHO parental Ca: signal in parental CHO cells, OX1R antagonist counter-screen. parental CHO-K1, ATP-induced calcium, Fluo-8 fluorescence. inhibition, % at 5.6 µM. hit rate 0.63% among 330,000. AID 463079;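 active = inhibition above that plate's mean sample inhibition plus 3 SD, cut at about 26% in these data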
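Test system: untransfected parental CHO cell line; also added: ATP stimulus; dosing: 5.6 µM, single dose; signal: calcium-sensitive Fluo-8 fluorescence; measure: percent inhibition of ATP-evoked calcium rise, normalized to controls; benchmarks: low control ATP plus DMSO, high control DMSO only; replication: one well per compound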
TAAR1 antag: antagonists of human TAAR1. Q96RJ0. CHO RD-HGA16 TAAR1, Fluo-8 calcium fluorescence, antagonist. inhibition, % at 3 µM. hit rate 1.5% among 360,000. AID 624466;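 active = inhibition above a per-plate cutoff, the mean inhibition of test compounds on that plate plus 3 SD, cut at about 49% in these data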
Target sequence (Q96RJ0 whole entry, looked up): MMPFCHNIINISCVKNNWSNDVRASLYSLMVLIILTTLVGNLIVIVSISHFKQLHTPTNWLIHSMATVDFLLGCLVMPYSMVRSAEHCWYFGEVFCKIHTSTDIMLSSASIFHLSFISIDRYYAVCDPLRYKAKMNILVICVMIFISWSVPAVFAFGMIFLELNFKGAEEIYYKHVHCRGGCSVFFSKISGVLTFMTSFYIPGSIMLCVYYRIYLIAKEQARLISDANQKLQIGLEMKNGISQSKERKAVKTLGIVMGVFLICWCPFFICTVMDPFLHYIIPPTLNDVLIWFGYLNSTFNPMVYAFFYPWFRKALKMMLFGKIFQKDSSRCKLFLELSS
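Assay system: CHO-derived RD-HGA16 cells stably expressing human TAAR1 plus Gα16. Timing: 140 s kinetic read after compound, 140 s after agonist. Technique: kinetic Fluo-8 calcium fluorescence measurement. Measure: % inhibition of agonist calcium response.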
TAAR1 agonist: agonists of human TAAR1 | activation, % at 3 µM | hit rate 0.99% among 360,000 | CHO RD-HGA16 TAAR1, Fluo-8 calcium fluorescence; vehicle wells 0%, saturating PEA agonist 100%;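 active = activation above the mean activation of all test compounds in the run plus 3 SD, cut at about 38% in these data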
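System: CHO-derived RD-HGA16 cells with stable Gα16 and human TAAR1 / Times: 17-24 h plating, Fluo-8 75 min 37 °C, 30 min RT / Technique: calcium-sensitive Fluo-8 signal, excitation 470-495, emission 515-575 nm / Measure: % activation relative to PEA EC100 response / Benchmarks: DMSO and PEA EC100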
OX1R antag-1: human HCRTR1 antagonism. O43613. CHO/OX1R cells, Fluo-8 calcium fluorescence, orexin A. inhibition, % at 5 µM. hit rate 0.43% among 330,000. AID 434989;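 active = inhibition above its plate's threshold, mean inhibition of all tested compounds on the plate plus 3 SD, cut at about 37% in these data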
OX1R antag-2: antagonists of human orexin 1 receptor (OX1R). OX1R-expressing cells, FRET antagonist read-out. hit rate 1.8% among 330,000. inhibition, % at 6.6 µM. AID 485270; in the data active = inhibition mostly above about 38%, no sharp cut-off; inactive = mostly below about 40%
GPR7 antagonist: blocks human GPR7 receptor signaling; P48145; GPR7-expressing cells, fluorescence antagonist assay; inhibition, % at 4.4 µM; hit rate 1.1% among 290,000; in the data active = inhibition above about 16%, passing the limit was not always enough;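 note: cells stimulated with the agonist NPW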
Target sequence (P48145 whole entry, looked up): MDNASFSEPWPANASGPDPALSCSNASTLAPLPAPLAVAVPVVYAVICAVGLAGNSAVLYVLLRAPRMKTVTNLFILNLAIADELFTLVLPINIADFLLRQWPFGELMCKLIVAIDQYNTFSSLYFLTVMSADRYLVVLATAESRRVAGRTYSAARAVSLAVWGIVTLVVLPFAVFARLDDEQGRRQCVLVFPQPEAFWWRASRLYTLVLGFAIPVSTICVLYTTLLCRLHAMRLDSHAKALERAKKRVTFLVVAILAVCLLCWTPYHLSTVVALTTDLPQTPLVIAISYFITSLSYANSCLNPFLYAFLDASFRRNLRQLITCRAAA
Large screens that a line does not name were inactive.

CN(C)c1cccc(/C=C(\C#N)c2ccccc2)c1	CHO parental Ca 38
COc1ccc(CN(C)C(=O)c2cccc(NC(=O)CC3SC(N4CCCCC4)=NC3=O)c2)c(OC)c1 (centres undefined)	none (no result: CHO parental Ca, OX1R antag-1, OX1R antag-2, GPR7 antagonist)
Cc1ccc(S(=O)(=O)/N=C(/c2ccc(F)cc2)N2CCCCC2)cc1	none
Cc1cccc(NC(=O)C(=O)NNC(=O)c2ccc(C(C)(C)C)cc2)c1	CHO parental Ca 94, OX1R antag-1 95
O=S(=O)(c1ccccc1)N(CC1CO1)c1cccc2ccccc12 (centres undefined)	OX1R antag-2 67
Cc1ccc(-c2nc(NC(=O)c3nn(C)cc3[N+](=O)[O-])sc2C)cc1	none
CCC(NC(=O)c1cc(COc2ccc(C)nc2)on1)c1ccc(C)cc1 (centres undefined)	TAAR1 agonist 49
CC(/C=N/Nc1nc2ccccc2[nH]1)=C\c1ccccc1	TAAR1 agonist 40
O=C(Nc1ccccc1F)c1ccc(-c2cccc([N+](=O)[O-])c2)o1	OX1R antag-2 64
CCCCN(C=O)c1c(CC)nc2c(OCc3ccccc3C)cccn12	none (no result: CHO parental Ca, OX1R antag-1, OX1R antag-2, GPR7 antagonist)
C=CCN1N=C(c2ccc(NC(=O)c3ccccc3)cc2)CSC1=O	CHO parental Ca 47
O=C(c1ccc(COc2ccc(Cl)cc2)o1)N1CCN(Cc2ccc3c(c2)OCO3)CC1	TAAR1 antag 52
O=C(Cc1ccc(Cl)cc1)Nc1nc2ccccc2[nH]1	TAAR1 agonist 39
C=CCCCN(Cc1ccccc1)S(=O)(=O)c1ccccc1Br	CHO parental Ca 44 (no result: GPR7 antagonist)
O=C(NCCN1CCOCC1)c1cccc(NS(=O)(=O)c2ccc(Br)cc2)c1	none (no result: GPR7 antagonist)
O=C(O)c1cccc(Nc2nc(-c3ccc([N+](=O)[O-])cc3)nc3ccccc23)c1	none (no result: CHO parental Ca, OX1R antag-1, OX1R antag-2)
CC(C)(C)c1ccc(/C=N/NC(=O)c2ccccn2)cc1	none
COc1ccc(Oc2ccc3c(C(F)(F)F)cc(C(F)(F)F)nc3n2)cc1	none
CNc1ccccc1C(C)(C)c1cc(-c2cccc([N+](=O)[O-])c2)no1	none
O=S(=O)(Nc1ccncc1Cl)c1cc(Cl)ccc1Cl	GPR7 antagonist 20
Cc1ccc(S(=O)(=O)NCC2CCN(C(=O)C(=O)c3cccs3)CC2)cc1	none (no result: CHO parental Ca, OX1R antag-1, OX1R antag-2, GPR7 antagonist)
O=C(NCCCNC(=O)c1ccc(-c2cccc(Cl)c2)o1)c1cnccn1	none
CC1CN(CC(=O)Nc2ccccc2Sc2ccccc2)CC(C)O1 (centres undefined)	none
O=C(Nc1ccccc1-c1nc2ccccc2[nH]1)c1ccc(N2C(=O)CCC2=O)cc1	TAAR1 antag 50
O=C(NCc1ccccn1)c1cc(-c2ccc(-c3ccccc3)cc2)nc2ccccc12	TAAR1 antag 51
Cc1cccc(NC(=O)C2CCCCN2S(=O)(=O)c2ccccc2)c1C (centres undefined)	OX1R antag-2 32.6 (no result: GPR7 antagonist)
O=C(CN1CCCCC1)Nc1cc(S(=O)(=O)N2CCOCC2)ccc1N1CCCC1	none (no result: GPR7 antagonist)
CCCOc1ccc(N2C(=O)CC(N(CCc3ccccc3)C(=O)c3ccccc3)C2=O)cc1 (centres undefined)	none
CC(C)(C)c1cc(NCc2ccccn2)n2ncc(-c3ccc(Cl)cc3)c2n1	none
Cc1ccccc1S(=O)(=O)Cc1ccc(C(=O)N2CC(C)CC(C)C2)o1 (centres undefined)	TAAR1 agonist 42
CCCCNc1c(-c2ccc(OC)c(SC(C)CC)c2)nc2cnccn12 (centres undefined)	none (no result: CHO parental Ca, OX1R antag-1, OX1R antag-2, GPR7 antagonist)
CCN(C(=O)COC(=O)CCCN1C(=O)c2cccc3cccc(c23)C1=O)C1CCS(=O)(=O)C1 (centres undefined)	OX1R antag-2 53 (no result: GPR7 antagonist)
C[C@H]1C(C(=O)N(C)C2CCCCC2)=Cc2c(n(-c3ccc(F)cc3)c(=O)n2CCCOc2ccccc2)C=C1c1ccccc1	none (no result: CHO parental Ca, OX1R antag-1, OX1R antag-2, GPR7 antagonist)
C=CCN(CC=C)C(=O)CN1C(=O)NC(C)(c2ccc3cc(OC)ccc3c2)C1=O (centres undefined)	none
COc1ccc(NS(=O)(=O)c2ccc(Cl)c(C(=O)O)c2)cc1S(=O)(=O)N1CCCCC1	CHO parental Ca 42.8
O=C(c1ccc(N2C(=O)C3C4c5ccccc5C(c5ccccc54)C3C2=O)cc1)N1CCOCC1 (centres undefined)	none
COc1cccc(OCc2cc(C(=O)N(C)Cc3nc4ccccc4[nH]3)no2)c1	none
O=C(Nc1ccc(C(=O)O)cc1)/C(=C\C=C\c1ccccc1)NC(=O)c1ccccc1Br	TAAR1 antag 59
COc1cc(C(=O)Nc2ccc(C)cc2)c2ccccc2n1	none
CC(NCC(O)COc1ccc2ccccc2c1)c1ccccc1 (centres undefined)	none
CC(C)CN(C(=O)CSc1nc2ccccc2o1)c1c(N)n(Cc2ccccc2)c(=O)[nH]c1=O	OX1R antag-2 31 (no result: GPR7 antagonist)
Nc1nc(-c2ccc([N+](=O)[O-])cc2)cc(=O)[nH]1	none (no result: CHO parental Ca, OX1R antag-1, OX1R antag-2, GPR7 antagonist)
O=C(Nc1ccc([N+](=O)[O-])cc1)Nc1cnccn1	OX1R antag-2 67
COc1ccc(/C=N/Nc2cc(C)nc(N3CCOCC3)n2)cc1	none
CCCCNC(=S)Nc1ccc([N+](=O)[O-])cc1	GPR7 antagonist 23
COc1ccccc1NC(=O)c1cc(-c2ccc(OC)c(OC)c2)nc2ccccc12	TAAR1 antag 55 (no result: CHO parental Ca, OX1R antag-1, OX1R antag-2)
O=S(=O)(NCC1CCCO1)c1ccc(-c2ccc(Cl)cc2)cc1 (centres undefined)	CHO parental Ca 36
CN(C)S(=O)(=O)c1cccc2nsnc12	OX1R antag-2 35.2
CNC(=O)c1cc2cccc(OC)c2oc1=O	none
O=c1c2ccccc2nnn1Cc1ccco1	none (no result: CHO parental Ca, OX1R antag-1, OX1R antag-2, GPR7 antagonist)
Cc1nc2c(ccc3nc(NC(=O)c4ccc5c(c4)OCCO5)sc32)s1	OX1R antag-2 64.4
Cc1[nH]c2ccccc2c1C(=O)CSc1nc2ccccc2c(=O)n1CCCN1CCOCC1	TAAR1 antag 71, TAAR1 agonist 48
C#Cc1ccccc1OCCCN1CCC(C(O)(c2ccccc2)c2ccccc2)CC1	TAAR1 antag 51, TAAR1 agonist 40 (no result: CHO parental Ca, OX1R antag-1, OX1R antag-2, GPR7 antagonist)
CCOC(=O)NC(NCC(O)c1ccccc1)(C(F)(F)F)C(F)(F)F (centres undefined)	TAAR1 antag 56, TAAR1 agonist 67
O=C(CN1C(=O)c2ccccc2S1(=O)=O)Nc1cc(S(=O)(=O)N2CCCCC2)ccc1Cl	none (no result: CHO parental Ca, OX1R antag-1, OX1R antag-2, GPR7 antagonist)
Cc1cc(C)nc(Nc2nc(C(N)Cc3ccccc3)cs2)n1 (centres undefined)	none (no result: CHO parental Ca, OX1R antag-1, OX1R antag-2, GPR7 antagonist)
COc1ccc(NC(=O)/C=C/c2cc(Br)ccc2OC)cc1	OX1R antag-2 83
CCCCNc1c(-c2cccc(SC3CCCCC3)c2)nc2ccc(Cl)cn12	none (no result: GPR7 antagonist)

High-throughput results as filed in PubChem.
